Measurements of several laboratories.
Target: Bone morphogenetic protein receptor type-2 (BMPR2, Homo sapiens, UniProt Q13873)
Sequence (Q13873 27-1038, as in one of the studies): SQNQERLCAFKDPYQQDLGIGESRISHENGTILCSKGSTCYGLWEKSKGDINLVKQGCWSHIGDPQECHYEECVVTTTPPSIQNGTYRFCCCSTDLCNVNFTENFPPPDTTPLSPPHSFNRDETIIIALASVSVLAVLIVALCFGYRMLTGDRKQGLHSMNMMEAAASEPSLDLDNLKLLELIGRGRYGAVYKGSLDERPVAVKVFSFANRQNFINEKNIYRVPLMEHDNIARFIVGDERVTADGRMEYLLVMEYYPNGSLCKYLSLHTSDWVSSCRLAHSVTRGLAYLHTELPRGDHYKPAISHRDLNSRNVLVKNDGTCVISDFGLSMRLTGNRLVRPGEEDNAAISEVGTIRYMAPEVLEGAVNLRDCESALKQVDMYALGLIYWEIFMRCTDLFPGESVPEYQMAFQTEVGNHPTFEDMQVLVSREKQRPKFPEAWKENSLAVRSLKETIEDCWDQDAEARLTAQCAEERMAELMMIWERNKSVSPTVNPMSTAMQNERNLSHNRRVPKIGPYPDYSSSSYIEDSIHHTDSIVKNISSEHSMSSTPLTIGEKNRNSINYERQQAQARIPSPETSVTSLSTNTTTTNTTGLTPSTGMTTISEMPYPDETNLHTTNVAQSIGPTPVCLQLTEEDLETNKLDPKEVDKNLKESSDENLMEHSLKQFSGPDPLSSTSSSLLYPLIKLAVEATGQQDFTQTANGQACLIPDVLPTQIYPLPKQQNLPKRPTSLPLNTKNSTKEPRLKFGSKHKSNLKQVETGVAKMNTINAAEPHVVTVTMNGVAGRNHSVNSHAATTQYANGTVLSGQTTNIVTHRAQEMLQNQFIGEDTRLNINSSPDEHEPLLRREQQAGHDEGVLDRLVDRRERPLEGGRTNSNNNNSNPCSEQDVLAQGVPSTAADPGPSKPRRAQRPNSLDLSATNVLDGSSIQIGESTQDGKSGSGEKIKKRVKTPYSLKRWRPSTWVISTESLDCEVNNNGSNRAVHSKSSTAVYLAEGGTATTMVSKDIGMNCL

For `CN(C)c1nccc(-c2cnc3ncccn23)n1`, the remaining binding was 67% (binding; 1 µM).
`O=C(c1ccc(Nc2ncc(Cl)c(-c3cc4ccccc4s3)n2)cc1)N1CCC(N2CCCC2)CC1` has a remaining binding of 29% (binding; competition with immobilised ligand; 1 µM).
With `CNC(=O)[C@@H]1CC[C@@H](n2c(-c3ccc4cnccc4c3)nc3ccc(C(=O)NCc4cccc(C(N)=O)c4)cc32)C1` the remaining binding was 0.25% (binding; competition with immobilised ligand; 1 µM).
`CCCCN(CCCC)C(=O)CN1C[C@@H](c2cc(OC)c3c(c2)OCO3)[C@H](C(=O)O)[C@H]1CC(C)(C)CCC` gave a remaining binding of 86.7% (cell-free assay; competition with immobilised ligand; 1 µM).
For `C[C@@H]1CN(c2ccc3ncc(-c4ccc5[nH]nc(C6CC6)c5c4)n3n2)C[C@H](C)O1`, the remaining binding was 56% (binding; competition with immobilised ligand; 0.5 µM).
`O=C(NCc1ncc(C(F)(F)F)cc1Cl)c1ccc2c(c1)C1(CCS(=O)(=O)CC1)[C@H](C1CC1)N2S(=O)(=O)c1ccc(F)cc1` gave a remaining binding of 80% (cell-free assay; competition with immobilised ligand; 1 µM).
The remaining binding of `CN(c1nccc(-c2cnn3ncccc23)n1)C1CC1` is reported as 100% (binding; 1 µM).
`CC(=O)N1CCC(c2ccc(C(=O)NC3=NCCN3)cc2C(F)(F)F)CC1` gave a remaining binding of 100% (cell-free assay; competition with immobilised ligand; 1 µM).
The remaining binding of `CCN1CCN(Cc2ccc(C(=O)Nc3ccc(C)c(Oc4ccc5c(c4)CC(=O)N5)c3)cc2C(F)(F)F)CC1` is reported as 100% (binding; competition with immobilised ligand; 1 µM).
`CCOC(=O)c1cc2cc(-c3cc(C(=O)NCc4ccc(C(=O)O)cc4)nn3C)ccc2[nH]1` gave a remaining binding of 82% (cell-free assay; competition with immobilised ligand; 0.1 µM).
The remaining binding of `COc1ccnn2ncc(-c3ccnc(N(C)C)n3)c12` is reported as 65% (binding; 1 µM).
`Cc1c(NC(=O)c2cc(C(N)=O)nc3cc(F)ccc23)c(C(F)(F)F)nn1Cc1ccc(C(C)(C)C)cc1` gave a remaining binding of 100% (cell-free assay; competition with immobilised ligand; 1 µM).
`Cc1cnc(Nc2ccc(C(=O)N3CCC(N4CCCC4)CC3)cc2)nc1-c1cc2ccccc2s1` has a remaining binding of 25% (binding; competition with immobilised ligand; 1 µM).
`N[C@H]1CCN(c2nccc(-c3cnn4ncccc34)n2)C1` gave a remaining binding of 100% (binding; 1 µM).
The remaining binding of `CS(=O)(=O)N1CCCC(NC(=O)[C@H](CCC2CCCCC2)NC(=O)c2ccc(CNC(=O)c3cnc4ccccn34)cc2)C1` (stereo partly drawn) is reported as 100% (cell-free assay; competition with immobilised ligand; 0.1 µM).
`Nc1ncc2c(n1)-c1c([nH]c3ccc(C#CC4CC4)cc13)CCCC2` gave a remaining binding of 96% (binding; competition with immobilised ligand; 1 µM).
The remaining binding of `CN(C)c1ncc(F)c(-c2cnn3ncccc23)n1` is reported as 74% (binding; 1 µM).
With `C[C@@H]1CN(c2cc(-c3nn(C)c4ccc(OC5(C)CC5)cc34)ncn2)C[C@H](C)O1` the remaining binding was 54% (cell-free assay; competition with immobilised ligand; 1 µM).
With `O=C(NCCCN1CCOCC1)c1ccc(Nc2ncc(Cl)c(-c3ccc(Cl)s3)n2)cc1` the remaining binding was 55% (binding; competition with immobilised ligand; 1 µM).
With `N#Cc1ccccc1CSc1nnc2c(n1)[nH]c1ccccc12` the remaining binding was 90% (binding; competition with immobilised ligand; 10 µM).
`CC1CCCN1c1nccc(-c2cnn3ncccc23)n1` (stereo not drawn) gave a remaining binding of 97% (binding; 1 µM).
The remaining binding of `O=C(NCC1CCOCC1)c1n[nH]cc1NC(=O)c1c(F)cccc1F` is reported as 86% (binding; competition with immobilised ligand; 1 µM).
`C[C@H]1CCN(c2nccc(-c3cnn4ncccc34)n2)C1` gave a remaining binding of 97% (binding; 1 µM).
For `COc1cnc(Nc2cccc(S(N)(=O)=O)c2)nc1N1CCN(c2ccccc2)C(=O)C1`, the remaining binding was 0% (binding; competition with immobilised ligand; 1 µM).
